Only a selection was taken, and hits are over-represented in it overall.
UPR XBP1 act – adaptive UPR (XBP1) activation; CHO-XBP1 luciferase reporter, IRE1-XBP1 UPR activation, luminescence; percent of tunicamycin response, DMSO as zero; activation, % at 20 µM; actives 0.33% (n = 330,000);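 active means versus positive control, 20 µM dose yields 30% or more activation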
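assay system = CHO-XBP1 luciferase reporter cells | amount = 1000 cells/well | buffer or medium = F12 plus 10% FBS | compound dosing = single point, 20 µM final compound, 1% DMSO | incubation = 16-18 h cell attachment at 37 °C, then 6 h compound exposure | detection = Steady-Glo luminescence read | controls = tunicamycin 10 µg/mL and vehicle-only wells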
UPR CHOP act – activators of apoptotic arm of unfolded protein response (CHOP). activation, % at 10 µM. actives 0.34% (n = 330,000). CHO-CHOP luciferase reporter, UPR activation, luminescence; percent of tunicamycin response over DMSO baseline;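 active means at 10 µM dose, activation of 40% or more, normalized to positive control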
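System: CHO-CHOP luciferase reporter cell line; amount: 500 cells/well; buffer or medium: F12 medium containing 10% fetal bovine serum; incubation: 6 h compound exposure at 37 °C after overnight seeding; measured by: luciferase luminescence after 10 min with Steady-Glo reagent; evaluation: % reporter activation, DMSO baseline versus tunicamycin full activation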
T cruzi repl – blocks replication of Trypanosoma cruzi | actives 1.4% (n = 300,000) | T. cruzi beta-gal in NIH3T3, luminescence, 90 h | AID 1885 | inhibition, % (concentration not given with the values);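 active means mean inhibition across valid replicates above about 55%, limit read from the data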;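 further: signal also drops with host cell toxicity which is not excluded here; higher percent means less beta-gal luminescence so fewer parasites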
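Assay system: NIH/3T3 host cells with β-galactosidase reporter T. cruzi; input: 5,000 host fibroblasts per well; compound: single 50 nL compound addition per well in DMSO; timing: ≥90 h infection period, 3 h prior cell attachment; measured by: GalScreen β-gal luminescence, detergent lysis, 60 min; evaluation: percent inhibition of parasite-derived β-gal signal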
L major viab – reduces viability of Leishmania major promastigotes | resazurin fluorescence viability | AID 1063 | actives 9% (n = 200,000) | inhibition, % at 10 µM; in the data active means inhibition above about 50%;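 further: promastigotes grown with compound for 44 hours at 28 °C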
Dynein cargo inh – blocks dynein driven cargo transport along microtubules. 3617.4 mouse cells, GR-EGFP nuclear translocation imaging; test concentration mostly 20 µM; stimulated with dexamethasone, 1 µM; stronger effect = lower value. z-score, hits read low. actives 0.47% (n = 220,000). AID 1381;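 active means plate z-score of nuclear minus cytoplasmic receptor signal below a set negative limit, without overly bright fluorescence or cell loss, cut at about -3.5 in these data, passing the limit was not always enough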;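 further: z-score of nuclear minus cytoplasmic ring GR-EGFP intensity difference per well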
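Buffer or medium – tet-free medium with charcoal-stripped serum · Signal – automated 10x imaging of fixed Hoechst-stained cells · Also added – dexamethasone agonist, 1.0 µM final, for 30 min · Incubation – induction 48 h, compound 1 h, agonist 30 min · Read-out – GR-EGFP nuclear translocation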
CHOP inh – CHOP inhibition in unfolded protein response. inhibition, % at 10 µM. actives 3.8% (n = 220,000). CHO-K1 CHOP-promoter luciferase, tunicamycin-induced, 15-18 h;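 active means compounds that reduced the stress-induced luciferase reporter signal by more than about 70% of percent inhibition, limit read from the data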
CHOP confirm – confirmation of CHOP induction inhibitors; AID 504437; CHO-CHOP promoter luciferase reporter, tunicamycin-induced, luminescence; actives 45% (n = 2,100); shares compounds with CHOP inh; inhibition, % at 10 µM;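 active means mean of three repeat readings of reporter signal inhibition above a set limit, cut at about 70% in these data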
CHOP UPR conf – confirmation of apoptotic unfolded protein response (CHOP) activators; shares compounds with UPR CHOP act; CHO-CHOP cells, CHOP-luciferase reporter luminescence; percent of tunicamycin response, DMSO as zero; activation, % at 10 µM; actives 64% (n = 1,000); in the data active means activation above about 33%
XBP1 UPR conf – adaptive UPR (XBP1) activation, confirmed; shares compounds with UPR XBP1 act; CHO-XBP1 IRE1-XBP1 luciferase reporter, luminescence; activation, % at 20 µM; actives 63% (n = 1,000);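 active means reporter signal at least 30% of the positive control's activation in two or more of four replicate wells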
Numbers stand for hits; – = inactive; · = no result shown.

SMILES	UPR XBP1 act	UPR CHOP act	T cruzi repl	L major viab	Dynein cargo inh	CHOP inh	CHOP UPR conf	others
O=c1[nH]c(O)c(/C=C2/C=CC(c3cc(Cl)ccc3Cl)=N2)c(=O)[nH]1	68	–	–	·	–	103	·	CHOP confirm=–;XBP1 UPR conf=111
COc1ccc(CNCCc2c[nH]c3ccccc23)c(OC)c1OC	–	–	–	·	·	·	·
CCOc1ccccc1OCC(=O)Nc1ccc(Cl)cc1C(=O)c1ccccc1	–	–	–	–	–	–	·
C=C(C)C(Cc1c(OC)ccc(C(=O)/C=C/c2ccc(O)cc2)c1O)OO (centres undefined)	–	47	·	·	·	·	–
C=CCN1C(=O)/C(=C/c2ccc3c(c2)CCCN3CCC)C(=O)NC1=S	–	95	–	91	–	–	164
COc1cc(CN2CCN(c3cc(C)ccc3C)CC2)ccc1O	–	393	–	–	–	–	152
C=CCn1cc(C=C2C(=O)NC(=O)NC2=O)c2ccccc21	–	–	–	·	·	·	·
COC(=O)C1=C(c2cccc(OC)c2OC)C[C@@H]2CC[C@H]1N2C(=O)NCc1ccc(C(F)(F)F)cc1	–	–	–	·	·	·	·
O=C(CN1CCCC1)Nc1ccc(Cl)cc1C(=O)c1ccccc1	–	–	–	–	–	–	·
Cc1cccc(N2C(=O)NC(=O)/C(=C\c3cccn3-c3ccc(Cl)cc3)C2=O)c1	–	419	–	–	–	–	–
O=C(COc1ccc(Br)cc1)N1CCN(Cc2c[nH]c3ccccc23)CC1	–	–	–	–	–	–	·
O=C1NC(=O)C(=Cc2ccc(-c3ccc(S(=O)(=O)N4CCOCC4)cc3)o2)C(=O)N1	–	–	–	·	·	·	·
CC1CCC/C=C/C2CC(O)CC2C(O)/C=C/C(=O)O1 (centres undefined)	–	123	–	–	–	–	103
COc1ccccc1-n1c(O)c(/C=C2\C=Nc3ccccc32)c(=O)[nH]c1=O	–	–	–	·	·	·	·
O=C(Cc1ccc(Cl)c(Cl)c1)N1CCCCC1CN1CCCC1 (centres undefined)	·	·	·	·	·	–	·
C1CCC2S[C@H]3CCCCC3NC2C1 (some centres undefined)	–	–	–	·	–	–	·
COc1ccc(N2C(=O)/C(=C/c3ccc(C)o3)C(=O)NC2=S)cc1	–	433	–	·	·	·	–
CCCCCCn1c(=O)c(C(=O)Nc2ncccc2C)c(O)c2ccccc21	36	61	–	·	·	·	–
O=C1NC(=O)N(Cc2ccccc2Cl)C(=O)/C1=C/c1cccs1	47	52	–	–	–	106	50	CHOP confirm=–;XBP1 UPR conf=74
O=C1NC(=O)C(=Cc2ccc(-c3ccc(Cl)cc3)o2)C(=O)N1	–	71	–	·	·	·	75
FC(F)(F)c1ccccc1N1CC1c1ccncc1 (centres undefined)	–	–	–	·	·	·	·
O=C(COc1ccc2ccccc2c1)N1CCN(Cc2c[nH]c3ccccc23)CC1	–	76	–	–	–	–	43
O=C1NC(=O)N(c2ccccc2)C(=O)/C1=C/C=C/c1ccco1	–	62	–	·	–	–	256
COc1ccc(Nc2ncc(C(=O)N3CCC4(CC3)OCCO4)c3ccccc23)cc1	–	–	–	–	–	–	·
NNC(N)=O	–	–	·	·	·	–	·
CCCCCCCCn1sccc1=O	–	–	·	·	·	·	·
CN1CSC(=S)N(C)C1	–	40	–	–	–	–	–

From PubChem BioAssay
